Assay results from ChEMBL document CHEMBL5338794, “Optimization of Orally Bioavailable Antileishmanial 2,4,5-Trisubstituted Benzamides” (J Med Chem, 2023).
In brackets after ≈: the same amount, converted by molar mass. Activity calls are given as the source filed them. No cut-off for these calls is given here.

Tests used:
Leishmania mexicana [1] = assay: Antileishmanial activity against renilla luciferase-expressing Leishmania mexicana promastigotes infected in mouse J774.A1 cells assessed as inhibition of intracellular amastigotes growth incubated for 96 hrs by Renilla luciferase assay; assay type: functional, organism-based; conditions: J774.A1, 96 h
BJ = assay: Cytotoxicity against human BJ cells assessed as reduction in cell viability incubated for 72 hrs by Cell TiterGlo assay; assay type: functional, cell-based
[2] = Cmax in CD-1 mouse at 3 mg/kg,iv and measured upto 24 hrs by LC-MS/MS analysis; assay type: ADME, organism-based; set-up: dose 3 mg/kg, time < 24 hrs, route iv; conditions: in vivo
Method in brief: (§1)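 Single intravenous dose to mice at 3 mg/kg. Plasma concentration–time profile used for t1/2, Cmax, AUC, clearance and steady-state volume of distribution.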

[3] = Kinetic aqueous solubility of the compound in PBS at pH 7.4 incubated for 18 hrs by LC-MS analysis; assay type: physicochemical; conditions: read-out: Kinetic_solubility
[4] = Metabolic stability in CD-1 mouse liver microsomes assessed as half life at 1 uM and measured upto 60 mins in presence of NADPH regenerating system by LC-MS/MS analysis; assay type: ADME, Microsome; conditions: 1 h
Method in brief: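 Half-life and intrinsic clearance determined by incubation with mouse liver microsomes.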

[5] = Half life in CD-1 mouse at 3 mg/kg,iv and measured upto 24 hrs by LC-MS/MS analysis; assay type: ADME, organism-based; conditions: in vivo; method in brief: as §1
[6] = AUC in CD-1 mouse at 3 mg/kg,iv and measured upto 24 hrs by LC-MS/MS analysis; assay type: ADME, organism-based; set-up: time < 24 hrs, dose 3 mg/kg, route iv; conditions: in vivo; method in brief: as §1
[7] = Clearance in CD-1 mouse at 3 mg/kg,iv and measured upto 24 hrs by LC-MS/MS analysis; assay type: ADME, organism-based; conditions: in vivo; method in brief: as §1
[8] = Volume of distribution in CD-1 mouse at 3 mg/kg,iv and measured upto 24 hrs by LC-MS/MS analysis; assay type: ADME, organism-based; conditions: in vivo; method in brief: as §1
[9] = Half life in CD-1 mouse at 10 mg/kg,po and measured upto 24 hrs by LC-MS/MS analysis; assay type: ADME, organism-based; conditions: in vivo
Method in brief: (§2)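 Single oral dose to mice at 10 mg/kg, in 20% PEG 400/80% (20% SBE-beta-CD in water). Plasma concentration–time profile used for t1/2, Cmax, Tmax, AUC, CL, apparent Vd and bioavailability (F).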

[10] = Cmax in CD-1 mouse at 10 mg/kg,po and measured upto 24 hrs by LC-MS/MS analysis; assay type: ADME, organism-based; set-up: dose 10 mg/kg, time < 24 hrs, route po; conditions: in vivo; method in brief: as §2
[11] = Tmax in CD-1 mouse at 10 mg/kg,po and measured upto 24 hrs by LC-MS/MS analysis; assay type: ADME, organism-based; conditions: in vivo; method in brief: as §2
[12] = AUC in CD-1 mouse at 10 mg/kg,po and measured upto 24 hrs by LC-MS/MS analysis; assay type: ADME, organism-based; set-up: time < 24 hrs, dose 10 mg/kg, route po; conditions: in vivo; method in brief: as §2
[13] = Clearance in CD-1 mouse at 10 mg/kg,po and measured upto 24 hrs by LC-MS/MS analysis; assay type: ADME, organism-based; conditions: in vivo; method in brief: as §2
[14] = Volume of distribution in CD-1 mouse at 10 mg/kg,po and measured upto 24 hrs by LC-MS/MS analysis; assay type: ADME, organism-based; conditions: in vivo; method in brief: as §2
[15] = Oral bioavailability in CD-1 mouse at 10 mg/kg and measured upto 24 hrs by LC-MS/MS analysis; assay type: ADME, organism-based; conditions: in vivo; method in brief: as §2
Plasma [16] = assay: Time during which plasma concentration exceeds EC50 for inhibition of proliferation of luciferase expressing Leishmania mexicana intracellular amastigotes cultured in mouse J774.A1 cells infected to CD-1 mouse at 3 mg/kg,iv by LC-MS/MS analysis; assay type: organism-based; conditions: in vivo
Plasma [17] = assay: Time during which plasma concentration exceeds EC50 for inhibition of proliferation of luciferase expressing Leishmania mexicana intracellular amastigotes cultured in mouse J774.A1 cells infected to CD-1 mouse at 10 mg/kg,po by LC-MS/MS analysis; assay type: organism-based; conditions: in vivo
Method in brief: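 Time that plasma concentration stays above the intracellular-amastigote EC50, read from the plasma profile after a single oral dose at 10 mg/kg in 20% PEG 400/80% (20% SBE-beta-CD in water).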

Leishmania mexicana [18] = assay: Antileishmanial activity against Leishmania mexicana MNZY/BZ/62/M379 promastigotes infected in BALB/c mouse assessed as fold reduction in footpad lesion development by measuring lesion size at 50 mg/kg, po QD for 10 days administered at day 18 postinfection and measured at 5 weeks postinfection by caliper analysis; assay type: functional; conditions: time 10 day
Method in brief: (§3)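 BALB/c mice, 5 per group, infected with L. mexicana by footpad injection. Vehicle or HCl salt of compound given by oral gavage at 50 mg/kg/day for 10 consecutive days from day 18 postinfection. Lesion size measured by caliper up to 5 weeks postinfection, reported as mean ± SD. Groups compared by Mann–Whitney.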

Leishmania mexicana [19] = assay: Antileishmanial activity against Leishmania mexicana MNZY/BZ/62/M379 promastigotes infected in BALB/c mouse assessed as footpad lesion development at 50 mg/kg, po QD for 10 days administered at day 18 postinfection and measured after 5 weeks postinfection by caliper analysis; assay type: functional, organism-based; conditions: time 10.0 day; method in brief: as §3

| Compound | EC50 (Leishmania mexicana [1]) [nM] | EC50 (BJ) [nM] | Cmax [2] [nM] | solubility kinetic at 18 h [3] [µM] | t1/2 [4] [h] | t1/2 [5] [h] | AUC [6] [µM·h] | CL [7] [mL/min/kg] | Vd [8] [L/kg] | t1/2 [9] [h] | Cmax [10] [nM] | Tmax [11] [h] | AUC [12] [µM·h] | CL/F [13] [mL/min/kg] | Vd [14] [L/kg] | F [15] [%] | T>EC50 (Plasma [16]) [h] | T>EC50 (Plasma [17]) [h] | fold change (FC) (Leishmania mexicana [18]) | Activity (Leishmania mexicana [19]) |
| --- | --- | --- | --- | --- | --- | --- | --- | --- | --- | --- | --- | --- | --- | --- | --- | --- | --- | --- | --- | --- |
| O=C(Nc1ccc(Cl)c(Cl)c1)c1ccc(N2CCNCC2)c([N+](=O)[O-])c1 | 700 | 15000 | 1950 | 46 (≈ 18.2 µg/mL) | 1.92 | 3.4 | 2.85 | 42.8 | 9.3 | 3.6 | 1000 | 2 | 7.82 | 53.5 | 6.8 | 80 | 1.5 | 5.5 | 10 | inactive |
| O=C(Nc1cncc(-c2nc3ccccc3o2)c1)c1cc([N+](=O)[O-])c(N2CCNCC2)cc1Cl | 800 | 3100 | – | 12.4 (≈ 5.94 µg/mL) | 2.17 | – | – | – | – | – | – | – | – | – | – | – | – | – | – | – |
| Cc1ccc(-c2nc3ccccc3s2)cc1NC(=O)c1cc([N+](=O)[O-])c(N2CCN(C)CC2)cc1Cl | 800 | > 25000 | – | < 0.3 | 0.217 | – | – | – | – | – | – | – | – | – | – | – | – | – | – | – |
